Active and inactive are the calls of the source. The rule behind the calls is not given here.
How the values were obtained:
[1] = biological target: T1, Gastrin/cholecystokinin type B receptor (Homo sapiens, UniProt P32239); test: Displacement of [125I]CCK-8(SO3) from human CCK2 receptor expressed in HEK293 cells; type: cell-based
T1 sequence (P32239 whole entry): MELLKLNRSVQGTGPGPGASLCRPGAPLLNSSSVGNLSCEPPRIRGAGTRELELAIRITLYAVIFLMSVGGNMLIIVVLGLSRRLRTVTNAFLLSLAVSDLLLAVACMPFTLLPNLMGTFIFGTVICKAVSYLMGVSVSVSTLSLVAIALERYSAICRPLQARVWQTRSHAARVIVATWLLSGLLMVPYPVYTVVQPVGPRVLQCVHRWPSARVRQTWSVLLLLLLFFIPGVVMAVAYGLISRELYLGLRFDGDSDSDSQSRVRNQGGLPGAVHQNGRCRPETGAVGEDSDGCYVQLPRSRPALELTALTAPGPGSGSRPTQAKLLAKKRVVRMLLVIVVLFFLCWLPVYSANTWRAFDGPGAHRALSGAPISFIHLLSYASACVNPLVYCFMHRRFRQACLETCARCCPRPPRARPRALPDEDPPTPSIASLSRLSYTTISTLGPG

[2] = biological target: T2, Mu-type opioid receptor (Rattus norvegicus, UniProt P33535); test: Displacement of [3H]DAMGO from rat mu opioid receptor expressed in HN9.10 cells; type: cell-based
Outline: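 HN9.10 cell membranes (50 μg) expressing rMOR, 10 test concentrations with 1.0 nM [3H]DAMGO in 50 mM Tris pH 7.4 with peptidase inhibitors and BSA, 3 h at 25 °C, duplicates; filtration, scintillation counting. Nonspecific with 10 μM naloxone. Ki by Cheng–Prusoff.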

[3] = biological target: Delta-type opioid receptor (Mus musculus, UniProt P32300); test: Agonist activity at delta opioid receptor assessed as inhibition of electrically stimulated ICR mouse vas deferens contraction; type: functional, tissue-based
Outline: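 Vas deferens from male ICR mice, in 20 mL baths at 0.5 g tension, Mg-free oxygenated Krebs, 37 °C; electrical stimulation 0.1 Hz, 2.0 ms pulses, supramaximal voltage. Cumulative addition to maximal inhibition; integrity checked with 10 nM DPDPE. IC50 by Hill-equation nonlinear least-squares fit, at least four tissues.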

[4] = biological target: T1, Gastrin/cholecystokinin type B receptor; test: Antagonist activity at CCK2 receptor expressed in HEK293 cells assessed as accumulation of [3H]inositol phosphates by PI assay; type: functional, cell-based
[5] = biological target: T3, Cholecystokinin receptor type A (Homo sapiens, UniProt P32238); test: Displacement of [125I]CCK-8(SO3) from human CCK1 receptor expressed in HEK293 cells; type: cell-based
T3 sequence (P32238 whole entry): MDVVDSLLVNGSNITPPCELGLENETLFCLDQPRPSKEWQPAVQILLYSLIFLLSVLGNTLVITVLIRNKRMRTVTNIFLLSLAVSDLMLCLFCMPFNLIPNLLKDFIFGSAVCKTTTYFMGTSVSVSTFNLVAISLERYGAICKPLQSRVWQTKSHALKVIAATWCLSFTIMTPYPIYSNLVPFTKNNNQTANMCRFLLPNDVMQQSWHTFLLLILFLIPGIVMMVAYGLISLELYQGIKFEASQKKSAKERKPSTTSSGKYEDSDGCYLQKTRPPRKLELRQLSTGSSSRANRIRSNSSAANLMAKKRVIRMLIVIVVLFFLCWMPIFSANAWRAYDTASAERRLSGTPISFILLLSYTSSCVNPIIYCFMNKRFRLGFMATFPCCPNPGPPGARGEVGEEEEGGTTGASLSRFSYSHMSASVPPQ

[6] = biological target: Mu-type opioid receptor (Cavia porcellus, UniProt P97266); test: Agonist activity at mu opioid receptor assessed as inhibition of electrically stimulated Hartley guinea pig ileum contraction; type: functional, tissue-based
Outline: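 Longitudinal muscle–myenteric plexus strips from male Hartley guinea pig ileum, 1 g tension, oxygenated Krebs at 37 °C; 0.1 Hz, 0.4 ms supramaximal stimulation. […] Integrity checked with 10 nM PL-017. Hill-equation fit, at least four tissues.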

[7] = biological target: T4, Delta-type opioid receptor (Homo sapiens, UniProt P41143); test: Activity against [35S]GTP-gamma-S binding to human delta opioid receptor expressed in HN9.10 cells; type: functional, cell-based
Outline: (§1)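 Membranes (10 μg) from HN9.10 cells stably expressing hDOR or rMOR; various drug concentrations in duplicate or triplicate, 90 min at 30 °C in HEPES pH 7.4 with GDP, MgCl2, NaCl, 0.1 nM [35S]GTPγS; filtration, scintillation counting.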

[8] = biological target: T4, Delta-type opioid receptor; test: Displacement of [3H]DPDPE from human delta opioid receptor expressed in HN9.10 cells; type: cell-based
Outline: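 HN9.10 cell membranes (50 μg) expressing hDOR, 10 test concentrations with 1.0 nM [3H]DPDPE in 50 mM Tris pH 7.4 with peptidase inhibitors and BSA, 3 h at 25 °C, duplicates; filtration, scintillation counting. Nonspecific with 10 μM naloxone. Ki by Cheng–Prusoff.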

[9] = biological target: T2, Mu-type opioid receptor; test: (§2) Activity against [35S]GTP-gamma-S binding to rat mu opioid receptor expressed in HN9.10 cells; type: functional, cell-based; outline: as §1
[10] = biological target: Mu-type opioid receptor (Rattus norvegicus) (UniProt P33535); test: as §2; type: functional, cell-based; outline: as §1
[11] = biological target: T5, Cholecystokinin receptor type A (Homo sapiens) (UniProt P32238); details: HEK293
T5 sequence (whole entry): T3 sequence (P32238 whole entry)

T2 sequence (P33535 whole entry): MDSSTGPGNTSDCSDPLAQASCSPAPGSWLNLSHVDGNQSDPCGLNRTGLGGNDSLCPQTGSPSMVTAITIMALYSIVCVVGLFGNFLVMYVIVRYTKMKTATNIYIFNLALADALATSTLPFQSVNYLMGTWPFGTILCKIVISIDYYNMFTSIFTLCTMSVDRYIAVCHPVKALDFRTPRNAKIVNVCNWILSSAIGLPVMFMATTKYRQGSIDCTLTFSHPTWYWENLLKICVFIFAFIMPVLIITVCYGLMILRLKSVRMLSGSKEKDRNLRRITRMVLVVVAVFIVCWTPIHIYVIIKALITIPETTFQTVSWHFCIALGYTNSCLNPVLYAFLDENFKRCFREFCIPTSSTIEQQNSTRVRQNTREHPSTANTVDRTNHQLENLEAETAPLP
Sequence of Mu-type opioid receptor (Rattus norvegicus) (P33535 whole entry): as above
Sequence of Delta-type opioid receptor (Mus musculus, UniProt P32300) (P32300 whole entry): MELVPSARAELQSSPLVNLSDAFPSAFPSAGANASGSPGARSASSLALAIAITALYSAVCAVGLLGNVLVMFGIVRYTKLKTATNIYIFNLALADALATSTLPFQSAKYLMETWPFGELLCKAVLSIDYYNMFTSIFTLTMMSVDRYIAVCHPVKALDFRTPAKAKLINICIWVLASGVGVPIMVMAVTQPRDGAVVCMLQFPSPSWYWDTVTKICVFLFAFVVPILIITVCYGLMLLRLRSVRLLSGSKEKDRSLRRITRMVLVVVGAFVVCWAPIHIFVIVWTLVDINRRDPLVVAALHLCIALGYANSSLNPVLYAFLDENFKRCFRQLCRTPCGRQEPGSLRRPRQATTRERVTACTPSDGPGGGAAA
T4 sequence (P41143 whole entry): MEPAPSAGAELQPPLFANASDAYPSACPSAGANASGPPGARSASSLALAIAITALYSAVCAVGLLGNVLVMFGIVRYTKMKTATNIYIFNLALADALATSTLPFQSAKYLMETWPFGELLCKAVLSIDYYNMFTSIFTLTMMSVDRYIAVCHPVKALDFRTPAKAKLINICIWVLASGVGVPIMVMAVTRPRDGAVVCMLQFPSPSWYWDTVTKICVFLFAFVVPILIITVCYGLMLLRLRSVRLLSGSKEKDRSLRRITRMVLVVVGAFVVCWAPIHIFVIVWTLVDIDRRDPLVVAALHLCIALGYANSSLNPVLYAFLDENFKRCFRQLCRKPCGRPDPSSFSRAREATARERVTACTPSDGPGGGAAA
Sequence of Mu-type opioid receptor (Cavia porcellus, UniProt P97266) (P97266 whole entry): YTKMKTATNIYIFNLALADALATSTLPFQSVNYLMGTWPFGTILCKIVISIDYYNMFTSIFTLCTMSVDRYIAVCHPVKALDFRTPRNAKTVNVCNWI

Row | SMILES | IC50 [1] [nM] | Ki [1] [nM] | IC50 [2] [nM] | Ki [2] [nM] | IC50 [3] [nM] | EC50 [4] [nM] | IC50 [5] [nM] | Ki [5] [nM] | IC50 [6] [nM] | EC50 [7] [nM] | Emax [7] [%] | IC50 [8] [nM] | Ki [8] [nM] | EC50 [9] [nM] | Emax [10] [%] | Log EC50 [11]
1 | CCCC[C@@H](C(=O)N[C@@H](CC(=O)O)C(=O)N[C@@H](Cc1ccccc1)C(N)=O)N(C)C(=O)[C@H](Cc1c[nH]c2ccccc12)NC(=O)CNC(=O)[C@@H](Cc1ccccc1)NC(=O)[C@@H](N)Cc1ccc(O)cc1 | 15.1 | 15 | 245 | 100 | 65 | 16 | 3630 | 3600 | 100 | 2.5 | 84 | 18.6 | 1 | 22 | 300 | 
2 | CCCC[C@@H](C(=O)N[C@@H](CC(=O)O)C(=O)N[C@@H](Cc1ccccc1)C(N)=O)N(C)C(=O)[C@@H](Cc1c[nH]c2ccccc12)NC(=O)CNC(=O)[C@@H](C)NC(=O)[C@@H](N)Cc1ccc(O)cc1 | 1.55 | 1.5 | 50.1 | 22 | 63 | 6.6 | 316 | 320 | 150 | 23 | 56 | 3.47 | 1.5 | 38 | 44 | 
3 | CCCC[C@@H](C(=O)N[C@@H](CC(=O)O)C(=O)N[C@@H](Cc1ccccc1)C(N)=O)N(C)C(=O)[C@H](Cc1c[nH]c2ccccc12)NC(=O)CNC(=O)[C@@H](C)NC(=O)[C@@H](N)Cc1ccc(O)cc1 | 1.62 | 1.6 | 89.1 | 39 | 66 | 4.6 | 5130 | 5100 | 470 | 120 | 270 | 5.25 | 2.2 | 18 | 73 | 
4 | CCCC[C@H](NC(=O)[C@@H](Cc1c[nH]c2ccccc12)NC(=O)CNC(=O)[C@@H](C)NC(=O)[C@@H](N)Cc1ccc(O)cc1)C(=O)N[C@@H](CC(=O)O)C(=O)N[C@@H](Cc1ccccc1)C(N)=O | 2690 | 2700 | 1290 | 590 | 1300 | 330 | 6460 | 6500 | 2300 | 130 | 91 | 2000 | 860 | 350 | 110 | 
5 | CCCC[C@@H](C(=O)N[C@@H](CC(=O)O)C(=O)N[C@@H](Cc1ccccc1)C(N)=O)N(C)C(=O)[C@H](Cc1c[nH]c2ccccc12)NC(=O)CNC(=O)[C@@H](Cc1ccccc1)NC(=O)[C@H](Cc1ccc(O)cc1)NC(=O)[C@@H](N)CC(=O)O |  |  | 11500 | 5200 |  |  | 3160 | 3200 |  | 110 | 80 | 550 | 250 | 81 | 91 | inactive
6 | CCCC[C@H](NC(=O)[C@H](Cc1c[nH]c2ccccc12)NC(=O)CNC(=O)[C@@H](C)NC(=O)[C@@H](N)Cc1ccc(O)cc1)C(=O)N[C@@H](CC(=O)O)C(=O)N[C@@H](Cc1ccccc1)C(N)=O | 145 | 150 | 18.2 | 7.8 | 45 | 8 | 5750 | 5700 | 160 | 5.9 | 74 | 0.525 | 0.22 | 12 | 86 | 
7 | CCCC[C@@H](C(=O)N[C@@H](CC(=O)O)C(=O)N[C@@H](Cc1ccccc1)C(N)=O)N(C)C(=O)[C@@H](Cc1c[nH]c2ccccc12)NC(=O)CNC(=O)[C@@H](Cc1ccccc1)NC(=O)[C@@H](N)Cc1ccc(O)cc1 | 1.1 | 1.1 | 13.8 | 5.9 | 24 | 2.8 | 1100 | 1100 | 71 | 29 | 14 | 1 | 0.42 |  | 50 | inactive
8 | CCCC[C@@H](NC(=O)[C@@H](N)Cc1ccc(O)cc1)C(=O)NCC(=O)N[C@@H](Cc1c[nH]c2ccccc12)C(=O)N(C)[C@@H](CCCC)C(=O)N[C@@H](CC(=O)O)C(=O)N[C@@H](Cc1ccccc1)C(N)=O | 3.8 | 3.8 | 58.9 | 25 | 9 | 19 |  |  | 48 | 15 | 150 | 4.68 | 2 | 110 | 70 | 
9 | CCCC[C@H](NC(=O)[C@@H](Cc1c[nH]c2ccccc12)NC(=O)CNC(=O)[C@@H](Cc1ccccc1)NC(=O)[C@@H](N)Cc1ccc(O)cc1)C(=O)N[C@@H](CC(=O)O)C(=O)N[C@@H](Cc1ccccc1)C(N)=O | 1740 | 1700 | 708 | 300 | 170 |  | 1950 | 2000 | 2700 | 130 | 170 | 398 | 170 | 45 | 160 | 

Source: ChEMBL document CHEMBL1147663, “Structure-activity relationships of bifunctional peptides based on overlapping pharmacophores at opioid and cholecystokinin receptors” (J Med Chem, 2006)
